According to ChEMBL document CHEMBL3588757, “Structure-based design, synthesis and biological testing of piperazine-linked bis-epipodophyllotoxin etoposide analogs” (Bioorg Med Chem, 2015):
Activity calls are given as the source filed them. The rule behind the calls is not given here.

Key:
[1] = molecular target: DNA topoisomerase 2-alpha (Homo sapiens) (UniProt P11388); assay: Inhibition of full-length human recombinant topoisomerase 2-alpha-mediated decatenation activity of kDNA at >10 uM by ethidium bromide based gel-assay
Sequence of DNA topoisomerase 2-alpha (Homo sapiens) (P11388 whole entry): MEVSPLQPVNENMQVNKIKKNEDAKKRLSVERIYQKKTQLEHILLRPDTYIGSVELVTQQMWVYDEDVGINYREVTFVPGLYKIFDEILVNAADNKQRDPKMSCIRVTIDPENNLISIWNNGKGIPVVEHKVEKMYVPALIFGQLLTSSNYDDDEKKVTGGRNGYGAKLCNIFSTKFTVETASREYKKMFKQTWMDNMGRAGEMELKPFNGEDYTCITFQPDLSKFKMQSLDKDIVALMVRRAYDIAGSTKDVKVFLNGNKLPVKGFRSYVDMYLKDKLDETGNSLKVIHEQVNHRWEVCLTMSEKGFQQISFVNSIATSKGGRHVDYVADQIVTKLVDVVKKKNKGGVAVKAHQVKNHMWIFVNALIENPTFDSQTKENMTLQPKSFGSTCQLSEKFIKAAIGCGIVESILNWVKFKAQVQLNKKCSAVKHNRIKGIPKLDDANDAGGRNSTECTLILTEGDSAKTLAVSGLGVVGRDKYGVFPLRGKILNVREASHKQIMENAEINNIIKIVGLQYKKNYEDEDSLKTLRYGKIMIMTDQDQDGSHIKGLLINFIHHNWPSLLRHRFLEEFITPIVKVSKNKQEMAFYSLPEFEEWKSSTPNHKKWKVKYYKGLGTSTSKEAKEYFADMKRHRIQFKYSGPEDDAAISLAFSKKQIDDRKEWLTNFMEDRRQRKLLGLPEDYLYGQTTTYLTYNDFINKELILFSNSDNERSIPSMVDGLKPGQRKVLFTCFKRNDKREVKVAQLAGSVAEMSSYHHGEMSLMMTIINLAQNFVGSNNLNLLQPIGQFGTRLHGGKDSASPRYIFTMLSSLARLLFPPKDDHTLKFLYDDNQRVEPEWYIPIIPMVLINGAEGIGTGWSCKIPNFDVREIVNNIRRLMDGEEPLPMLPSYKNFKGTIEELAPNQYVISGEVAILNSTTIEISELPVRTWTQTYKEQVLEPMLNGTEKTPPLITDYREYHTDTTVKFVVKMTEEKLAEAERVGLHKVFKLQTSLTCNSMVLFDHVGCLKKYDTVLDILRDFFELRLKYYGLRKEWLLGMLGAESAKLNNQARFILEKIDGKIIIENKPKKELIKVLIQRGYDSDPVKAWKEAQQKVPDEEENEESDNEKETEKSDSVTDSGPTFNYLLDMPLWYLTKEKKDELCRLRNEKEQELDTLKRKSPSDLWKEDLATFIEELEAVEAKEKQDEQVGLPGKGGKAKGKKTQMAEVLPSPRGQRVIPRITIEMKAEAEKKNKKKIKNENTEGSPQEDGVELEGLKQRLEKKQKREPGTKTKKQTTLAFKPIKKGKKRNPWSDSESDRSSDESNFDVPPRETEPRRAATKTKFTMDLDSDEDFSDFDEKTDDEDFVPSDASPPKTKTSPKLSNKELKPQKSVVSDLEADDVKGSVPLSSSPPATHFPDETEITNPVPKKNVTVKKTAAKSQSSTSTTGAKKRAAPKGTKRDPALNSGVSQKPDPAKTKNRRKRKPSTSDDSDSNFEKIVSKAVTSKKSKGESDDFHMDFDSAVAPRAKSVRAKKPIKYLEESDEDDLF

[2] = molecular target: DNA topoisomerase 2-alpha (Homo sapiens) (UniProt P11388); assay: Inhibition of full-length human recombinant topoisomerase 2-alpha assessed as conversion of […] DNA at 100 uM by ethidium bromide based gel-assay
CHO [3] = assay: Induction of apoptosis in CHO cells assessed as increase in sub-G0/G1 cell population at 1 uM after 49 hrs by propidium iodide staining based flow cytometry; assay type: functional; settings: Cricetulus griseus
Outline: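 CHO cells grown to confluence in α-MEM/10% FCS, serum-starved 48 h (0% FCS), then seeded at 2 × 10^5 cells/mL and repleted with 10% FCS. Continuously treated from repletion with 1 µM compound (10 µM etoposide, DMSO control) for various times. Propidium iodide DNA staining, flow cytometric phase distribution including sub-G0/G1.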

CHO [4] = assay: Induction of cell cycle arrest in CHO cells assessed as accumulation at G2/M phase at 1 uM by propidium iodide staining based flow cytometry; assay type: functional; settings: Cricetulus griseus
K562 [5] = assay: Induction of apoptosis in human K562 cells assessed as decrease in proportion of viable cells at 1 uM after 24 to 48 hrs by annexin V-FITC/propidium iodide staining based two-color fluorescence flow cytometry; assay type: functional, cell-based
Outline: (§1)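 K562 cells (1 × 10^6/mL), untreated or given 1 µM compound (10 µM etoposide control) at 37 °C for 24 h or 48 h. Annexin V-FITC plus propidium iodide two-colour flow cytometry. Cells are scored as viable, apoptotic-only (annexin+/PI−), apoptotic/necrotic (annexin+/PI+) or necrotic.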

K562 [6] = assay: Induction of apoptosis in human K562 cells assessed as increase in proportion of apoptotic and apoptotic/necrotic cells at 1 uM after 24 to 48 hrs by annexin V-FITC/propidium iodide staining based two-color fluorescence flow cytometry; assay type: functional, cell-based; outline: as §1
K562 [7] = assay: Induction of apoptosis in human K562 cells assessed as increase in caspase 3/7 activity at 1 uM by luminescence analysis; assay type: functional, cell-based; settings: TDE = time-dependent effect
Outline: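 K562 cells at 2 × 10^5 cells/mL treated with vehicle or 1 µM compound for 24 or 48 h. Lysates assayed with a luminogenic DEVD-aminoluciferin caspase-3/7 substrate and read by luminescence. Four wells (eight for control); unpaired t-test vs control; repeated on two days.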

SK-OV-3 = assay: Cytotoxicity against human SKOV3 cells assessed as cell growth at 50 uM by SRB assay; assay type: functional; settings: read-out: Activity
SN12C = assay: Cytotoxicity against human SN12C cells assessed as cell growth at 50 uM by SRB assay; assay type: functional; settings: read-out: Activity
MDA-MB-435 = assay: Cytotoxicity against human MDA-MB-435 cells assessed as cell growth at 0.005 uM by SRB assay; assay type: functional; settings: read-out: Activity
OVCAR-3 = assay: Cytotoxicity against human OVCAR3 cells assessed as cell growth at 0.05 uM by SRB assay; assay type: functional; settings: read-out: Activity
MDA-MB-468 = assay: Cytotoxicity against human MDA-MB-468 cells assessed as cell growth at 5 uM by SRB assay; assay type: functional; settings: read-out: Activity
SF-539 = assay: Cytotoxicity against human SF539 cells assessed as cell growth at 50 uM by SRB assay; assay type: functional; settings: read-out: Activity

Compound	Inhibition of decatenation activity (qualitative) [1]	Inhibition (qualitative activity call) [2]	Activity (CHO [3])	Activity (CHO [4])	Activity (K562 [5])	Activity (K562 [6])	Activity (K562 [7])	growth at 50 µM (SK-OV-3)	growth at 50 µM (SN12C)	growth at 0.005 µM (MDA-MB-435)	growth at 0.05 µM (OVCAR-3)	growth at 5 µM (MDA-MB-468)	growth at 50 µM (SF-539)
COc1cc([C@@H]2c3cc4c(cc3[C@@H](NC(=O)CN3CCN(CCCCCCCCCCN5CCN(CC(=O)N[C@@H]6c7cc8c(cc7[C@@H](c7cc(OC)c(O)c(OC)c7)[C@H]7C(=O)OC[C@@H]76)OCO8)CC5)CC3)[C@H]3COC(=O)[C@H]23)OCO4)cc(OC)c1O	Active	Active	Active	Active	Active	Active	tde	-100%	-44%	96%	73%	-29%	–
COc1cc([C@@H]2c3cc4c(cc3[C@@H](NC(=O)CN3CCN(CCCCCCN5CCN(CC(=O)N[C@@H]6c7cc8c(cc7[C@@H](c7cc(OC)c(O)c(OC)c7)[C@H]7C(=O)OC[C@@H]76)OCO8)CC5)CC3)[C@H]3COC(=O)[C@H]23)OCO4)cc(OC)c1O	–	–	–	–	–	–	–	–	–	91%	108%	22%	-38%
